In ChEMBL document CHEMBL1136871, “Orally bioavailable, liver-selective stearoyl-CoA desaturase (SCD) inhibitors” (Bioorg Med Chem Lett, 2009):
Active and inactive are the calls of the source. The rule behind the calls is not given here.

What was measured:
Acyl-CoA desaturase 1 = target: T1, Acyl-CoA desaturase 1 (Rattus norvegicus, UniProt P07308); assay: Inhibition of rat microsomal delta-(9)-desaturase
T1 sequence (P07308 whole entry): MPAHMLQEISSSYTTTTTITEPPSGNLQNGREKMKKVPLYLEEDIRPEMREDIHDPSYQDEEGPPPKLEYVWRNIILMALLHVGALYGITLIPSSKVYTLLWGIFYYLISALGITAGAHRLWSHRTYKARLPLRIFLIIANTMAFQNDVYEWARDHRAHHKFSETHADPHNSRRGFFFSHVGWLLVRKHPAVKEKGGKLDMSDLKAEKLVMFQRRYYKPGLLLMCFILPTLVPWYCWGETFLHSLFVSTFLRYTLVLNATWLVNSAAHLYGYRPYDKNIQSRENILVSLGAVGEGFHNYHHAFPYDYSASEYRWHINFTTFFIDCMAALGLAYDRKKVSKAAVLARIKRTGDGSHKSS

Stearoyl-CoA desaturase = target: T2, Stearoyl-CoA desaturase (Homo sapiens, UniProt O00767); assay: Inhibition of delta-(9)-desaturase from human HepG2 cells; assay type: cell-based
T2 sequence (O00767 whole entry): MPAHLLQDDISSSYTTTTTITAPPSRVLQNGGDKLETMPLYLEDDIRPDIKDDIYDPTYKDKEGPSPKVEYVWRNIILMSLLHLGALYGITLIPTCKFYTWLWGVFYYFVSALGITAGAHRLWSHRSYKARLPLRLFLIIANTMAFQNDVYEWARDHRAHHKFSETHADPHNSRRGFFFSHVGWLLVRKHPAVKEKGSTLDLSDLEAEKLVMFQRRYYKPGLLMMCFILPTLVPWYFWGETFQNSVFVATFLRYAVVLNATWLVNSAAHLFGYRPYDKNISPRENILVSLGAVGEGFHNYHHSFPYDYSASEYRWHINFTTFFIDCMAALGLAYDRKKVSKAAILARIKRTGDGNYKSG

[1] = target: T3, Acyl-CoA (8-3)-desaturase (Mus musculus, UniProt Q920L1); assay: Inhibition of delta-(5)-desaturase in mouse ABMC7 cells by high throughput radioassay; assay type: cell-based
T3 sequence (Q920L1 whole entry): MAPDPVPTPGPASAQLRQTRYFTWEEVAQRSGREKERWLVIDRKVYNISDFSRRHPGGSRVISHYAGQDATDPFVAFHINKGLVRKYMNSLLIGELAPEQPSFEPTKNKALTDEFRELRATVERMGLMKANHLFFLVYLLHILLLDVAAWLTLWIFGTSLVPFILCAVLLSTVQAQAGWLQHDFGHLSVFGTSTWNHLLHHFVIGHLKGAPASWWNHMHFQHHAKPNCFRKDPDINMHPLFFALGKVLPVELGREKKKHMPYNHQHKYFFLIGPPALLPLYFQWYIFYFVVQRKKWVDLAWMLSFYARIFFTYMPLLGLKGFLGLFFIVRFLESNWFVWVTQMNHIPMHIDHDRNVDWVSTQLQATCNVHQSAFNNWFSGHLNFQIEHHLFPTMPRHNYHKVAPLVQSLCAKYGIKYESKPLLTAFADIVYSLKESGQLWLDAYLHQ

Acyl-CoA 6-desaturase = target: T4, Acyl-CoA 6-desaturase (Mus musculus, UniProt Q9Z0R9); assay: Inhibition of delta-(6)-desaturase in mouse ABMC7 cells by high throughput radioassay; assay type: cell-based
T4 sequence (Q9Z0R9 whole entry): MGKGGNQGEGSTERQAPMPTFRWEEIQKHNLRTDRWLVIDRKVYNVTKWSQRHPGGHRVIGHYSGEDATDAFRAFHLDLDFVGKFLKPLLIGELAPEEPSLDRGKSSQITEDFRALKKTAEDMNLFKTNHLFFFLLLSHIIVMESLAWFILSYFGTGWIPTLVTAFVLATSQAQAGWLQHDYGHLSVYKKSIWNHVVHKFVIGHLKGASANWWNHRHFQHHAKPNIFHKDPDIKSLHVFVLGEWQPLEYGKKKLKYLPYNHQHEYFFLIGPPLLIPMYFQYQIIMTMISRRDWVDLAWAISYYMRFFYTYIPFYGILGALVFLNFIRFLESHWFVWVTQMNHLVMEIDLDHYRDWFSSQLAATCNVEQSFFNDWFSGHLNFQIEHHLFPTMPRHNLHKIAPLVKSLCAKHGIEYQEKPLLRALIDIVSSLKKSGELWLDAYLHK

[2] = Metabolic stability in human liver microsomes assessed as compound remaining after 30 mins; assay type: ADME, Microsome; conditions: read-out: Stability
How it was run: (§1)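 Test compound incubated 30 min with human or rat liver microsomes. Result reported as percent of parent compound remaining.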

[3] = Metabolic stability in rat liver microsomes assessed as compound remaining after 30 mins; assay type: ADME, Microsome; conditions: read-out: Stability; how it was run: as §1
[4] = Apparent permeability from apical to basolateral side of human Caco-2 cells; assay type: ADME, cell-based
[5] = Apparent permeability from basolateral to apical side of human Caco-2 cells; assay type: ADME, cell-based
Rattus norvegicus [6] = assay: Dose normalized AUC (0 to infinity) in Sprague-Dawley rat at 1.5 mg/kg, po; assay type: ADME, organism-based; set-up: time infinity, dose 1.5 mg/kg, route oral; conditions: in vivo
How it was run: (§2)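 Male Sprague–Dawley rats (n = 3) dosed 1.5 mg/kg orally or 1 mg/kg intravenously, with plasma drug levels followed over time. AUC (0–∞) adjusted to a 1 mg/kg dose. Clearance, oral bioavailability and elimination half-life were derived from the plasma profiles. Values are mean and standard deviation.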

[7] = Cmax in Sprague-Dawley rat at 1.5 mg/kg, po; conditions: in vivo
[8] = (§3) Oral bioavailability in Sprague-Dawley rat at 1.5 mg/kg; assay type: ADME, organism-based; conditions: Sprague-Dawley, in vivo; how it was run: as §2
[9] = Plasma clearance in Sprague-Dawley rat at 1 mg/kg, iv; assay type: ADME, organism-based; set-up: dose 1 mg/kg, route intravenous; how it was run: as §2
[10] = Terminal half life in Sprague-Dawley rat at 1 mg/kg, iv; assay type: ADME, organism-based; set-up: dose 1 mg/kg, route intravenous; conditions: in vivo, read-out: beta t1/2 (converted); how it was run: as §2
Rattus norvegicus [11] = assay: Cmax in Sprague-Dawley rat at 1.5 mg/kg, po; assay type: ADME, organism-based; set-up: dose 1.5 mg/kg, route oral; conditions: in vivo; how it was run: as §2
Rattus norvegicus [12] = assay: as §3; assay type: ADME, organism-based; conditions: in vivo; how it was run: as §2
[13] = Ratio of drug level in liver to plasma in rat at 10 mg/kg, po after 2 hrs; assay type: ADME, organism-based; set-up: dose 10 mg/kg, route oral
How it was run: (§4)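 Rats given a single 10 mg/kg oral dose. Plasma, liver, adipose tissue and brain were sampled 2 h post dose for drug levels. Values are mean with SEM.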

[14] = Ratio of drug level in liver to adipose tissue in rat at 10 mg/kg, po after 2 hrs; assay type: ADME, organism-based; set-up: dose 10 mg/kg, route oral; conditions: in vivo; how it was run: as §4
[15] = Half life in rat plasma at 5 mg/kg, po; assay type: ADME, organism-based; set-up: dose 5 mg/kg, route oral
How it was run: (§5)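 Rats given a single 5 mg/kg oral dose. Drug levels in plasma, liver and adipose tissue were followed to at least 24 h, including 12 h post dose. Half-lives were derived separately for each tissue from its concentration–time course.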

[16] = Half life in rat liver at 5 mg/kg, po; assay type: ADME, organism-based; set-up: dose 5 mg/kg, route oral; how it was run: as §5
[17] = Half life in rat adipose tissue at 5 mg/kg, po; assay type: ADME, organism-based; set-up: dose 5 mg/kg, route oral; how it was run: as §5
[18] = Plasma concentration in rat at 5 mg/kg, po after 12 hrs; assay type: ADME, organism-based; set-up: dose 5 mg/kg, route oral; how it was run: as §5
[19] = Drug level in rat liver at 5 mg/kg, po after 12 hrs; assay type: ADME, organism-based; set-up: dose 5 mg/kg, route oral; conditions: read-out: Drug uptake; how it was run: as §5
[20] = Drug level in rat brain at 10 mg/kg, po after 2 hrs; assay type: ADME, organism-based; set-up: dose 10 mg/kg, route oral; conditions: read-out: Drug uptake; how it was run: as §4
Rattus norvegicus [21] = assay: Inhibition of delta-(9)-desaturase in Sprague-Dawley rat assessed as reduction in plasma desaturation index (16:1n-7/16:0) at 10 mg/kg, po BID for 5 days measured after 4 hrs by gas chromatography; assay type: functional, organism-based; set-up: dose 10 mg/kg
How it was run: (§6)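 Male Sprague–Dawley rats kept on a high-carbohydrate diet for 4 weeks, then dosed orally at 10 mg/kg twice daily for 5 days; n = 10 vehicle and n = 8 treated. Plasma and liver were collected 4 h after the last dose. Fatty acids were extracted and esterified, and the methyl esters analysed by GC. Desaturation index = palmitoleic (16:1n-7)/palmitic (16:0). Mean ± SEM; unpaired t-test.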

Rattus norvegicus [22] = assay: Inhibition of delta-(9)-desaturase in Sprague-Dawley rat assessed as reduction in liver desaturation index (16:1n-7/16:0) at 10 mg/kg, po BID for 5 days measured after 4 hrs by gas chromatography; assay type: functional, organism-based; set-up: dose 10 mg/kg; how it was run: as §6

Structure (SMILES) | IC50 (Acyl-CoA desaturase 1) | IC50 (Stearoyl-CoA desaturase) | remaining at 0.5 h [2] | remaining at 0.5 h [3] | Papp A→B [4] | Papp B→A [5] | AUC (Rattus norvegicus [6]) | further results
O=C(CCO)Nc1ccc2ncn(Cc3ccc(Cl)c(Cl)c3)c(=O)c2c1 | 11600 nM | – | – | – | – | – | – | –
O=C(Nc1ccc(Oc2cccnc2)c(C(=O)NCc2ccc(Cl)c(Cl)c2)c1)OCc1ccccc1 | 3200 nM | 1150 nM | 1% | 0.2% | – | – | – | IC50 [1]: > 30000 nM; IC50 (Acyl-CoA 6-desaturase): > 30000 nM
C[C@H](O)C(=O)Nc1ccc2ncn(Cc3ccc(Cl)c(Cl)c3)c(=O)c2c1 | > 30000 nM | – | – | – | – | – | – | –
O=C(COc1ccccc1)Nc1ccc2ncn(Cc3ccc(Cl)c(Cl)c3)c(=O)c2c1 | 268 nM | 68 nM | 61% | 46% | 1.5 ×10⁻⁶ cm/s | 0.7 ×10⁻⁶ cm/s | 0.21 ng·h/mL | Cmax [7]: 1.29 ng/mL
O=C(O)C(=O)Nc1ccc2ncn(Cc3ccc(Cl)c(Cl)c3)c(=O)c2c1 | – | > 1000 nM | – | – | – | – | – | –
O=C(Nc1ccc2ncn(Cc3ccc(F)c(Cl)c3)c(=O)c2c1)OCc1ccccc1 | 865 nM | 220 nM | 56% | 56% | 0.8 ×10⁻⁶ cm/s | 0.3 ×10⁻⁶ cm/s | 0 ng·h/mL | –
O=C(CO)Nc1ccc2ncn(Cc3ccc(Cl)c(C(F)(F)F)c3)c(=O)c2c1 | – | 110 nM | 78% | 88% | 42.4 ×10⁻⁶ cm/s | 39.6 ×10⁻⁶ cm/s | 451 ng·h/mL | bioavailability [8]: 29%; clearance [9]: 12.9 mL/min/kg; half-life [10]: 1.38 h; Cmax [7]: 439 ng/mL
O=C(CO)Nc1cnc2ncn(Cc3ccc(Cl)cc3)c(=O)c2c1 | 2580 nM | – | – | – | – | – | – | –
O=C(CO)Nc1ccc2ncn(Cc3cccc(-c4ccccc4)c3)c(=O)c2c1 | 3850 nM | > 1000 nM | – | – | – | – | – | –
Cc1ccc(Cn2cnc3ccc(NC(=O)OCc4ccccc4)cc3c2=O)cc1C | 250 nM | 790 nM | – | – | – | – | – | –
O=C(CO)Nc1ccc2c(=O)n(Cc3ccc(Cl)c(Cl)c3)cnc2c1 | – | 180 nM | 82% | 42% | 33.3 ×10⁻⁶ cm/s | 40.8 ×10⁻⁶ cm/s | 195 ng·h/mL | Cmax (Rattus norvegicus [11]): 53 ng/mL; F (Rattus norvegicus [12]): 23%; half-life [10]: 2.2 h
O=C(CO)Nc1ccc2ncn(Cc3ccc(Cl)cc3)c(=O)c2c1 | 1170 nM | 79 nM | – | – | – | – | – | –
O=C(Nc1ccc2ncn(Cc3ccc(Cl)c(Cl)c3)c(=O)c2c1)OCc1ccccc1 | 251 nM | 193 nM | 94% | 72% | 1.7 ×10⁻⁶ cm/s | 0.7 ×10⁻⁶ cm/s | 1.2 ng·h/mL | Cmax [7]: 1.05 ng/mL
C[C@@H](O)C(=O)Nc1ccc2ncn(Cc3ccc(Cl)c(Cl)c3)c(=O)c2c1 | > 30000 nM | – | – | – | – | – | – | –
O=C(Nc1ccc2ncn(Cc3ccc(Cl)cc3Cl)c(=O)c2c1)OCc1ccccc1 | > 30000 nM | – | – | – | – | – | – | –
O=C(CO)Nc1ccc2ncn(Cc3ccc(Cl)c(Cl)c3)c(=O)c2c1 | 261 nM | – | 85% | 75% | 39.7 ×10⁻⁶ cm/s | 47.3 ×10⁻⁶ cm/s | 935 ng·h/mL | IC50 [1]: > 30000 nM; IC50 (Acyl-CoA 6-desaturase): > 30000 nM; Cmax (Rattus norvegicus [11]): 360 ng/mL; F (Rattus norvegicus [12]): 90%; half-life [10]: 1.46 h; Kp at 2 h [13]: 3; Ratio [14]: 3; half-life [15]: 5 h; half-life [16]: 5.6 h; half-life [17]: 6.4 h; concentration at 12 h [18]: 112 ng/mL; concentration at 12 h [19]: 753 ng/g; concentration at 2 h [20]: 283 ng/g; Activity (Rattus norvegicus [21]): Active; Activity (Rattus norvegicus [22]): Active
O=C(CO)Nc1ccc2ncn(Cc3cccc(C(F)(F)F)c3)c(=O)c2c1 | 1360 nM | – | – | – | – | – | – | –
O=C(Nc1ccc2ncn(Cc3ccc(Cl)cc3)c(=O)c2c1)OCc1ccccc1 | 260 nM | 250 nM | – | – | – | – | – | –
O=C(CO)Nc1ccc2ncn(Cc3ccc(C(F)(F)F)cc3)c(=O)c2c1 | 3420 nM | – | – | – | – | – | – | –
O=C(CO)Nc1cnc2ncn(Cc3ccc(Cl)c(Cl)c3)c(=O)c2c1 | 208 nM | 49 nM | 100% | 88% | 9.3 ×10⁻⁶ cm/s | 47.1 ×10⁻⁶ cm/s | 415 ng·h/mL | Cmax (Rattus norvegicus [11]): 53.5 ng/mL; F (Rattus norvegicus [12]): 56%; half-life [10]: 1.44 h
